Screening results from PubChem.
A selection: hits, their analogues and other compounds. The true share with any hit is near 12%.
WT yeast gro inh: growth inhibition of WT yeast, mitochondrial fusion screen; AID 1362; inhibition, % at 10 µM; mitochondrial fusion phenotypic screen, WT strain; 190,000 compounds, 2.1% hits; in the data active = inhibition above about 58%; tested in S. cerevisiae
ABCB1 block: human ABCB1 inhibition, ABCG2 as counter-screen; AID 1326; inhibition, % at 6.6 µM; 190,000 compounds, 0.067% hits; CCRF-Adr cells, JC-1 efflux, flow cytometry; in the data active = inhibition above about 40%;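 also: higher value means more JC-1 retained so stronger ABCB1 efflux block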
ABCG2 inh: human ABCG2 inhibition, ABCB1 as counter-screen | Q9UNQ0 | IgMXP3 cells, JC-1 efflux, flow cytometry | inhibition, % at 6.6 µM | 190,000 compounds, 0.1% hits | AID 1325;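 active = inhibition above 80%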
Target sequence (Q9UNQ0 whole entry, looked up): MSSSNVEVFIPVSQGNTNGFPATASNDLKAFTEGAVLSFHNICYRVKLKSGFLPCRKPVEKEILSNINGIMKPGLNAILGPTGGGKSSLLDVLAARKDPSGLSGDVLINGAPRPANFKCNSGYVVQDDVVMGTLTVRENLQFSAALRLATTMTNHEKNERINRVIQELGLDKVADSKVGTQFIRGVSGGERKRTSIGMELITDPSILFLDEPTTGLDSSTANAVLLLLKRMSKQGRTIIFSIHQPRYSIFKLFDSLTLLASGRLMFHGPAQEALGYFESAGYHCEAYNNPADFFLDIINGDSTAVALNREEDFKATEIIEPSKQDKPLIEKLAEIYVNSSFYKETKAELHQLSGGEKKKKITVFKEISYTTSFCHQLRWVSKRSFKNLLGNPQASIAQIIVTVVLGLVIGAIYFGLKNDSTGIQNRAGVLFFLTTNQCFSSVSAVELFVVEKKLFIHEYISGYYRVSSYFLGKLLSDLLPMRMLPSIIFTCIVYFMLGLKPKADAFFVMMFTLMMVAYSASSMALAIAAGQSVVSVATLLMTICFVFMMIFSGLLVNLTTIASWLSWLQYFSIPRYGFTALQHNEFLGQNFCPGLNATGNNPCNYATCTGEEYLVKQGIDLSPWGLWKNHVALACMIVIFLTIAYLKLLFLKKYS
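Test system: IgMXP3 cells (ABCG2) mixed with DDAO far-red-labelled CCRF-Adr cells (ABCB1). Reagent: JC-1 transporter substrate. Compound dosing: single test compound dose, 6.6 µM final. Times: 10 min compound exposure, 25 °C. Detection: flow cytometry of retained JC-1 fluorescence. Read-out basis: efflux inhibition in percent versus controls. Controls: nicardipine and DMSO wells.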
Lmaj promast: inhibitors of Leishmania major promastigote growth; Leishmania major promastigotes, resazurin fluorescence viability; inhibition, % at 10 µM; 200,000 compounds, 9% hits; AID 1063; in the data active = inhibition above about 50%;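 also: promastigotes grown with compound for 44 hours at 28 °C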
RAM network inh: blocks the yeast RAM network; S. cerevisiae dse1pr::URA3 reporter, 5-FOA growth OD615, 2 d; analog-sensitive cbk1-as2 kinase mutant strain; inhibition, % at 50 µM; 190,000 compounds, 1.8% hits; AID 868;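 active = inhibition above a set limit, 3 SD over mean compound inhibition, cut at about 8.4% in these data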;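 also: inhibition rescues growth on 5-FOA so higher OD means more RAM inhibition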
Numbers stand for hits; 0 = inactive; - = not tested or not shown.

SMILES	WT yeast gro inh	ABCB1 block	ABCG2 inh	Lmaj promast	RAM network inh
COc1cc2c(cc1NC(=O)CSc1nnc(Cc3cccs3)n1Cc1ccco1)oc1ccccc12	0	0	0	91	0
O=C(CSc1ncn[nH]1)N1CCOCC1	0	0	0	0	0
Cc1cc(=O)cc(C)n1-c1ccc(F)cc1F	0	0	0	0	0
CC(=O)NC1=NN(C(C)=O)C(c2ccccn2)S1 (stereo not drawn)	0	0	0	0	0
COC(=O)Cc1cc(OC)c(OC)cc1S(=O)(=O)N(C)C	0	0	0	0	0
C/C(=N\Nc1nc2ccccc2[nH]1)c1ccc(N2CCOCC2)cc1	0	0	0	100.4	0
Cc1ccc(C(=O)CSC2=C(C#N)C(c3ccco3)C3=C(CC(C)(C)CC3=O)N2)cc1 (stereo not drawn)	0	0	0	89.8	0
CN1CCC(N(C)C(=O)/C=C/c2cn(-c3ccccc3)nc2-c2cccs2)CC1	0	0	0	100.7	0
CCOC(=O)C1(Cc2cccc(OC)c2)CCN(Cc2cccc(OC)c2O)CC1	0	0	0	72	0
Cc1nn(-c2ccccc2)c2c1C1(C(=O)N3c4c(cccc41)C(C)CC3(C)C)C(C#N)=C(N)O2 (stereo not drawn)	0	0	0	0	0
CCOC(=O)c1cc([N+](=O)[O-])sc1NC(=O)c1ccc(S(=O)(=O)N2CC3(C)CC2CC(C)(C)C3)cc1 (stereo not drawn)	0	0	0	0	0
COc1cc(/C=C/C(=O)O)cc2c1OCCO2	0	0	0	0	0
CCn1c(C2CCN(S(=O)(=O)c3ccc(OC)cc3)CC2)n[nH]c1=S	0	0	0	0	0
COc1ccccc1-c1cc(C(F)(F)F)nc(S(=O)(=O)CCCC(=O)N2CCOCC2)n1	0	0	0	100.5	0
CCN(CC)C(=O)Cn1c(=O)n(CCCC(=O)NCc2ccccc2)c(=O)c2sccc21	0	0	0	0	0
CC(C)CC(=O)/C=C/n1c(=S)oc2ccccc21	0	0	0	0	0
Oc1c(C(c2ccc(Cl)cc2)N2CCCC2)cc(Cl)c2cccnc12 (stereo not drawn)	0	0	0	96	0
COCCn1c(=NC(=O)c2ccc(S(=O)(=O)N3CCCc4ccccc43)cc2)sc2cc(S(C)(=O)=O)ccc21	0	0	0	100	0
COc1ccc(NC(=O)C2CCCN2C(=O)Oc2ccccc2)cc1 (stereo not drawn)	0	0	0	0	0
COc1ccc(NS(=O)(=O)c2cc(NC(=O)C3CCCO3)ccc2N2CCCCC2)cc1 (stereo not drawn)	0	0	0	0	0
CCOC(=O)N1CCC(Nc2cccc(SC)c2)CC1	0	0	0	96.5	0
O=C(NCc1cccnc1)C(=O)N/N=C/c1ccc([N+](=O)[O-])cc1	0	0	0	0	0
Cc1ccc2c(c1)c1c(n2CC(O)CNC(C)(C)C)CCCC1 (stereo not drawn)	0	0	0	81.6	0
CC(C)COc1cccc(C(=O)NC(=S)Nc2cccc(NC(=O)c3ccccc3Cl)c2)c1	0	0	0	80	0
Cc1ccc(/C=N/NC(=O)c2ccccc2OCc2cccc(Br)c2)o1	0	0	0	0	0
SMILES	WT yeast gro inh	ABCB1 block	ABCG2 inh	Lmaj promast	RAM network inh
Cn1c(Cl)c(/C=N/OC(=O)C2CC2)c2ccccc21	0	0	0	0	0
O=[N+]([O-])c1ccc(Cl)c(CN2CCC(O)CC2)c1	0	0	0	61.6	0
C=CCSc1nc2ccccc2n1C(=O)/C=C/c1cc(OC)c(OC)c(OC)c1	-	0	0	0	0
CCC(C)NCCOCCOc1ccc(Br)cc1 (stereo not drawn)	0	0	0	89.3	0
Cc1ccc(NC(=O)CC2NCCNC2=O)cc1Cl (stereo not drawn)	0	0	0	0	0
CCN(CC)CCn1c(=N)n(CCOc2ccccc2)c2ccccc21	0	0	0	93	0
Cc1ccccc1NC(=S)NCCO	0	0	0	0	0
CCOc1ccc(-n2c(SCC(=O)Nc3cc(C)on3)nnc2-c2c[nH]c3ccccc23)cc1	62.9	0	0	0	8.6
CCc1ccccc1NC(=O)N1CCC(NC(=O)C(Cc2ccccc2)NC(C)=O)CC1 (stereo not drawn)	0	0	0	0	0
COC(=O)C1=C(CSCc2ccco2)NC(=O)NC1c1cc(C)ccc1C (stereo not drawn)	0	0	0	0	0
CCn1c(SCC(=O)Nc2cc(C)on2)nnc1-c1ccc(S(=O)(=O)N2CCCC2)cc1	0	0	0	69	0
CN1CCc2c(c3ccccc3n2Cc2ccccc2)C1	0	0	0	100	0
CNCCCOc1cccc(Oc2ccccc2)c1	0	0	0	99	0
CCOc1ccc(C(=O)NCC(=O)OCc2ccc(F)cc2Cl)cc1	0	0	0	0	0
CC(=O)NN1C(=O)/C(=C\c2ccccc2)SC1=S	0	0	0	0	0
Cc1ccc(NCCC(=O)c2cccc([N+](=O)[O-])c2)cc1	0	0	0	100	0
CCOCCCNC(=O)/C(C#N)=C/c1ccccc1F	0	0	0	0	0
CC(C)CC(=O)NC(=S)Nc1ccc(S(=O)(=O)NC(C)(C)C)cc1	0	0	0	62.2	0
COc1ccc(C(=O)Cn2nc(CNc3ccc(Br)cc3)[n+]3c2CCCCC3)cc1	0	0	0	0	0
Cc1ccccc1CN(C)C(C)C(=O)Nc1ccccc1F (stereo not drawn)	0	0	0	0	0
CCCCCOCC(O)CCC(=O)NN (stereo not drawn)	0	0	0	0	0
COc1ccc(C)c2sc(NNC(=O)COc3ccccc3)nc12	0	0	0	0	0
COc1ccc(-c2cc(-c3nnc(COC(=O)c4ccc(O)cc4)o3)c3ccccc3n2)cc1OC	0	0	0	58.6	0
COc1ccc([N+](=O)[O-])cc1NC(=O)c1cn(-c2ccc(Cl)cc2)c(=O)c2ccccc12	0	0	0	60	0
COc1ccc(-c2[nH]ncc2CN2CCC(N3CCSCC3)CC2)cc1F	0	0	0	0	0
SMILES	WT yeast gro inh	ABCB1 block	ABCG2 inh	Lmaj promast	RAM network inh
O=C(/C=C/c1cccs1)Nc1ccc(N2CCOCC2)c(S(=O)(=O)Nc2cc(Cl)ccc2Cl)c1	0	0	0	0	0
Cc1cc(S(=O)(=O)NCc2ccccc2)ccc1OCC(=O)Nc1cccc([N+](=O)[O-])c1	0	0	0	99	11
COCC(=O)NC1CC2CCCC(C1)N2Cc1ccccc1 (stereo not drawn)	0	0	0	0	0
COc1ccc(NC(=S)N(CCc2c(C)[nH]c3ccc(C)cc23)Cc2cccs2)cc1	66	0	0	54	0
Cc1ccc(C)c(NC(NC(=O)c2ccccn2)C(Cl)(Cl)Cl)c1 (stereo not drawn)	0	0	0	0	0
CCn1cc(C(=O)OCC(=O)c2cc(C)n(-c3ccccc3F)c2C)c(=O)c2ccc(C)nc21	0	0	0	53	0
C/C(=N\NC(=O)COc1ccc(C)cc1Br)c1cc([N+](=O)[O-])cs1	0	0	0	59.0	0
Nc1c(Cl)ncnc1N/N=C/c1ccnc2ccccc12	0	0	0	0	0
Cc1nn(C(C)C(=O)NCc2cccs2)c(C)c1[N+](=O)[O-] (stereo not drawn)	0	0	0	0	0
FC(F)(F)c1ccccc1CN1CCN(C2CCCCCC2)CC1	0	0	0	97.2	0
COc1cccc2c1OCC(CN1CCN(CCC(C)C)C(CCO)C1)=C2 (stereo not drawn)	0	0	0	70	0
